What is called inhibition is how much of the control response was suppressed.

Active and inactive are the calls of the source. The calls are words filed in the database; no cut-off is given here.

The values that follow come from ChEMBL document CHEMBL3351794, “Synthesis and biological evaluation of pentacyclic strychnos alkaloids as selective modulators of the ABCC10 (MRP7) efflux pump” (J Med Chem, 2014).

Series [1] deals with T1, ATP-binding cassette sub-family C member 10 (Homo sapiens) (UniProt Q5T3U5).
T1 sequence (whole entry): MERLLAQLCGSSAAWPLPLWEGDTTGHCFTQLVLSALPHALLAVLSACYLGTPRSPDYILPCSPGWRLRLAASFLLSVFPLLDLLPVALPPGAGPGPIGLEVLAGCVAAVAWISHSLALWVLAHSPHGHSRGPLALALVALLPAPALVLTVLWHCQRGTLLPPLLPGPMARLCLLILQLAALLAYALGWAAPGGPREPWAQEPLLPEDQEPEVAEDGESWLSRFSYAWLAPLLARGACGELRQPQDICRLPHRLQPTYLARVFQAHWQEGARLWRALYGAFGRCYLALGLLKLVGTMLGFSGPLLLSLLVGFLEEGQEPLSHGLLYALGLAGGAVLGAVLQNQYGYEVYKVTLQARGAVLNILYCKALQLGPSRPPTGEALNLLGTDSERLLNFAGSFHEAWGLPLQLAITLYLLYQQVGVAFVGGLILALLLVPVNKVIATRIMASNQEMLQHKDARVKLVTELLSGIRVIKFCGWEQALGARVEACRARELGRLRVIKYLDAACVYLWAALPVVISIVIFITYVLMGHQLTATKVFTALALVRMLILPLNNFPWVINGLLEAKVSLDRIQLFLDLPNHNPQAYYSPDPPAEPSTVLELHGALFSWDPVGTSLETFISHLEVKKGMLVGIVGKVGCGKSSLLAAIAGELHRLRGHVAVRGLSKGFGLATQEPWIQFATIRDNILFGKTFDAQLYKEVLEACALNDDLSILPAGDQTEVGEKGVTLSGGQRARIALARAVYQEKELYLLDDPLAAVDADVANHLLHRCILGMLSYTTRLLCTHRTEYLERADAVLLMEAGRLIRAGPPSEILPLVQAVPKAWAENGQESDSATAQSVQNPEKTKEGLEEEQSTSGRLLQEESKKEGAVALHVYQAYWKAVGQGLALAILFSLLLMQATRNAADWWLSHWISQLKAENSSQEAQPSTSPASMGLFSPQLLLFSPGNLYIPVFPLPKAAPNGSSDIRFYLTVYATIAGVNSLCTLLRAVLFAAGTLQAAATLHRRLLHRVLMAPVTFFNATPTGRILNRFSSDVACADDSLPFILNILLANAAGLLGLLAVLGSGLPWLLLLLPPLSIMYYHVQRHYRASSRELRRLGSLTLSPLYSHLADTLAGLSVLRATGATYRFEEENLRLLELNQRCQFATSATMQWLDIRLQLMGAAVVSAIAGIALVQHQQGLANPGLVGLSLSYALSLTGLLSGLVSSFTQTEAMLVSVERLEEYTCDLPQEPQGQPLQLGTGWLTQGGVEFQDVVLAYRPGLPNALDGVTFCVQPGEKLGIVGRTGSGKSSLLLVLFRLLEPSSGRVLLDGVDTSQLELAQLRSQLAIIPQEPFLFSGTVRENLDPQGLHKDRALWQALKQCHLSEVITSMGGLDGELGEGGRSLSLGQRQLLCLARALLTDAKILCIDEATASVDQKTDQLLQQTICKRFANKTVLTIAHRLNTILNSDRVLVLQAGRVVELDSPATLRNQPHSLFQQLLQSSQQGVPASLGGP
Description: Inhibition of ABCC10 (unknown origin) assessed as reduction in BeFx-sensitive ATPase activity at 2.08 to 50 uM incubated over 20 mins by inorganic phosphate release assay. The gist of the method: (§1)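 Membranes holding ABCC10 (5−10 μg protein) were preincubated for 5 min at 37 °C with test agent in 2× assay buffer (Tris-HCl pH 7.5, KCl, sodium azide, EGTA, ouabain, DTT) plus MgCl2. The reaction was started with 5 mM ATP and run 20 min at 37 °C, then stopped with 5% SDS. Released Pi was read colorimetrically (Lanzetta), and ABCC10 activity was taken as the BeFx-sensitive fraction.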

Series [2] addresses P-gp (ABCB1) ATPase activity (Homo sapiens, UniProt P08183). Description: Inhibition of P-gp (unknown origin) assessed as reduction in ATPase activity at 2.08 to 6.25 uM incubated over 20 mins by inorganic phosphate release assay. The method in brief: (§2)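 P-gp ATPase assay run in the same way as the ABCC10 assay. Membrane protein (5−10 μg) was preincubated 5 min at 37 °C with test agent, buffer (Tris-HCl pH 7.5, KCl, azide, EGTA, ouabain, DTT) and MgCl2. The reaction was started with 5 mM ATP, run 20 min at 37 °C and quenched with SDS. Pi was measured colorimetrically.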

Series [3] addresses T1, ATP-binding cassette sub-family C member 10 (Homo sapiens). Description: Inhibition of ABCC10 (unknown origin) assessed as reduction in BeFx-sensitive ATPase activity incubated over 20 mins by inorganic phosphate release assay. The gist of the method: as §1
Series [4] addresses ATP-dependent translocase ABCB1 (Homo sapiens, UniProt P08183). Description: Inhibition of P-gp (unknown origin) assessed as reduction in ATPase activity at 2.08 to 50 uM incubated over 20 mins by inorganic phosphate release assay. The method in brief: as §2
Series [5] deals with T1, ATP-binding cassette sub-family C member 10 (Homo sapiens). The series is described as follows: Inhibition of ABCC10 (unknown origin) expressed in HEK293 cells assessed as reversal of paclitaxel resistance at 12.5 uM after 72 hrs by MTS/PMS assay. Type of series: cell-based. The gist of the method: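 Cells used were HEK293-pcDNA3 vector control and the ABCC10 (MRP7) transfectants C17 and C18, seeded in triplicate at 5000 cells/well in DMEM with 10% FBS. Next day, paclitaxel was added at various concentrations, with or without modulator at 12.5 μM. Survival was read after 72 h of drug exposure by MTS/PMS colorimetric assay.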

For series [6] the target is unchanged. The series is described as follows: Inhibition of ABCC10 (unknown origin) assessed as reduction in BeFx-sensitive ATPase activity at 12.5 uM incubated over 20 mins by inorganic phosphate release assay. The gist of the method: as §1
Series [7] has the same target. Description: Inhibition of ABCC10 (unknown origin) assessed as reduction in BeFx-sensitive ATPase activity at 50 uM incubated over 20 mins by inorganic phosphate release assay. The method in brief:
as §1

Sequence of ATP-dependent translocase ABCB1 (P08183 whole entry): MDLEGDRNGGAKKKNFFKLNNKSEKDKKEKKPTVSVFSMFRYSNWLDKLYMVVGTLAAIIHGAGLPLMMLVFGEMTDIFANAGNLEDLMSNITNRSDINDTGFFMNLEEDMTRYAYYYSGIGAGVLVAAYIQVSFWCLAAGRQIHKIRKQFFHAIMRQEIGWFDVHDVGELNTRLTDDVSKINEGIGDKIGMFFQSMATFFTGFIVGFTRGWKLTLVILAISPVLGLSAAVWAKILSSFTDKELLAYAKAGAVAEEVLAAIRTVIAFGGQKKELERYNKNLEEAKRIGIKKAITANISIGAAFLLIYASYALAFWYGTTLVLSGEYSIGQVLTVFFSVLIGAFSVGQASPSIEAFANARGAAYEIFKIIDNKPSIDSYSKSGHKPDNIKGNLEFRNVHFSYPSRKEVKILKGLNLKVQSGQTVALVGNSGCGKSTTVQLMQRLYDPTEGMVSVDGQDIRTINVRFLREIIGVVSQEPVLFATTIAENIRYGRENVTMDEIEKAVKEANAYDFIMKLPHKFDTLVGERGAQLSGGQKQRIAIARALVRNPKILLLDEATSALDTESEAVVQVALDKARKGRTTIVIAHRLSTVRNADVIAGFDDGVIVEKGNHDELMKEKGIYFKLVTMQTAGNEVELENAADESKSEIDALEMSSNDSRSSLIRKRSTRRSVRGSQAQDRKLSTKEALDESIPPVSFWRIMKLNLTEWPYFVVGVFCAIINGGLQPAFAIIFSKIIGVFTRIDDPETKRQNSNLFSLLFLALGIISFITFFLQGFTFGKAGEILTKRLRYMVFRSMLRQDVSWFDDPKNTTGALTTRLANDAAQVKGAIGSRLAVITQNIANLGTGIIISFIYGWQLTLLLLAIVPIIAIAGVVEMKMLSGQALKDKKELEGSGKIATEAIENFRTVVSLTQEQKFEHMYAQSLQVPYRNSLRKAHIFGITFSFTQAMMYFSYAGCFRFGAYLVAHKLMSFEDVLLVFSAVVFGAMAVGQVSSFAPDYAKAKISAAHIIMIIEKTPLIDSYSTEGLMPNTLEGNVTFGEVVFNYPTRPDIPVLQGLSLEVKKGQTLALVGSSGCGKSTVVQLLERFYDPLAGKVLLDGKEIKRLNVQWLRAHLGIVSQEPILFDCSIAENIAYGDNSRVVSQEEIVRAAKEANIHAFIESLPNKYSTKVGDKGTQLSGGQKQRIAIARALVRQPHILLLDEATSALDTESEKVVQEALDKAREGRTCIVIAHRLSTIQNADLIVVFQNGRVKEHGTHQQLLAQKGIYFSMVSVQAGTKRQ
Sequence of P-gp (ABCB1) ATPase activity (P08183 whole entry): as above

Consider `COC(=O)C1=C2Nc3ccccc3[C@@]23CCN2C[C@H]([C@@H](C)O)[C@@H]1C[C@H]23`, for which the inhibition result in series [1] is “inactive”. Further, the inhibition at 20 min in series [2] stood at 35%.

On to `COc1ccc2cc1Oc1ccc(cc1)C[C@H]1c3c(cc4c(c3Oc3cc5c(cc3OC)CCN(C)[C@@H]5C2)OCO4)CCN1C`, for which, in series [3], the inhibition was determined as 20%.

On to `CCOC(=O)O[C@H](C)[C@H]1CN2CC[C@]34C(=C(C(=O)OC)[C@H]1C[C@H]23)Nc1ccccc14` [ALSTOLUCINE A], for which, in series [4], the “inhibition (INH)” value is “Not Active”. The inhibition result in series [1] was “inactive”.

With `COC(=O)C1=C2Nc3ccccc3[C@@]23CCN2C[C@@H](C(C)=O)[C@@H]1C[C@H]23` [ALSTOLUCINE B], the “inhibition (INH)” value in series [4] was “Not Active”. Moreover, the inhibition came to 50% in series [5] and 40% in series [6].

For the compound `COC(=O)C1=C2Nc3ccccc3[C@@]23CCN2C[C@H](C(C)=O)[C@@H]1C[C@H]23` [ALSTOLUCINE F], the “inhibition (INH)” value in series [4] is on record as “Not Active”. The inhibition in series [7] is 40%; in series [5], 50%.
